Source: ChEMBL document CHEMBL2177067 (J Med Chem, 2012)
pIC50: −log10 of the molar value. ≈ marks a conversion by molar mass, not a printed value.

How the values were obtained:
[1] = Inhibition of Staphylococcus aureus ATCC 25923 replicative DnaB helicase-mediated ATP-dependent dissociation of Hel-5'FAM:Hel-3'BHQ by FRET assay
Method in brief: (§1)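 Unwinding was read by FRET as helicase-driven, ATP-dependent dissociation of annealed Hel-5′FAM and Hel-3′BHQ oligonucleotides, one fluorescent and the other quencher-labelled. The replicative helicases were prepared as described earlier.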

Replicative DNA helicase = biological target: T1, Replicative DNA helicase (Bacillus anthracis, UniProt A0A6L8Q2B7); assay: Inhibition of Bacillus anthracis Sterne 34F2 replicative DNA helicase-mediated ATP-dependent dissociation of Hel-5'FAM:Hel-3'BHQ by FRET assay; parameters: species or system Bacillus anthracis str. Sterne; method in brief: as §1
T1 sequence (A0A6L8Q2B7 whole entry): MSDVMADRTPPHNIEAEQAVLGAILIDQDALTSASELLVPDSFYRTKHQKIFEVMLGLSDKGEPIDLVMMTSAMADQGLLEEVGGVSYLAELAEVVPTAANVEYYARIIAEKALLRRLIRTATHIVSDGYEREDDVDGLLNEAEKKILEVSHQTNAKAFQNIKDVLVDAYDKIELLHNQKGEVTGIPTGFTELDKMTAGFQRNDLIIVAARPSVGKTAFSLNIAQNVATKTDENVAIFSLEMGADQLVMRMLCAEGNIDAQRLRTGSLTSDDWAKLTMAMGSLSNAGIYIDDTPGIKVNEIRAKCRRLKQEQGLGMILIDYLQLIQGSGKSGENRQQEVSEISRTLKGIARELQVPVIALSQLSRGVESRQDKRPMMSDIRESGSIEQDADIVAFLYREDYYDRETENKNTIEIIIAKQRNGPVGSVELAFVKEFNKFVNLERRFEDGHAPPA

[2] = Selectivity index, ratio of CC50 for human HeLa cells to MIC for Staphylococcus aureus ATCC 25923; assay type: functional
Method in brief: (§2)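 Selectivity index is HeLa CC50 (MTS assay) divided by the bacterial MIC.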

HeLa = assay: Cytotoxicity against human HeLa cells by MTS assay; assay type: cell-based
[3] = Selectivity index, ratio of CC50 for human HeLa cells to MIC for Bacillus anthracis; assay type: functional; method in brief: as §2
Staphylococcus aureus [4] = assay: Antibacterial activity against Staphylococcus aureus ATCC 25923 by broth microdilution method in presence of reserpine; assay type: functional
Staphylococcus aureus [5] = assay: Antibacterial activity against Staphylococcus aureus ATCC 25923 by broth microdilution method; assay type: functional
Bacillus anthracis [6] = assay: Antibacterial activity against Bacillus anthracis by broth microdilution method; assay type: functional
Staphylococcus aureus [7] = assay: Antibacterial activity against methicillin-resistant Staphylococcus aureus 1094; assay type: functional
Staphylococcus aureus [8] = assay: Antibacterial activity against methicillin-resistant Staphylococcus aureus 1234558336; assay type: functional
Staphylococcus aureus [9] = assay: Antibacterial activity against methicillin-resistant Staphylococcus aureus 1234549404; assay type: functional
Staphylococcus aureus [10] = assay: Antibacterial activity against methicillin-resistant Staphylococcus aureus 1234547263; assay type: functional
Staphylococcus aureus [11] = assay: Antibacterial activity against methicillin-resistant Staphylococcus aureus 1234544081; assay type: functional
Staphylococcus aureus [12] = assay: Antibacterial activity against methicillin-resistant Staphylococcus aureus 1234522733; assay type: functional
Staphylococcus aureus [13] = assay: Antibacterial activity against methicillin-resistant Staphylococcus aureus 1234543349; assay type: functional
Staphylococcus aureus [14] = assay: Antibacterial activity against Staphylococcus aureus ATCC 25923; assay type: functional
Enterococcus faecium [15] = assay: Antibacterial activity against vancomycin-resistant Enterococcus faecium 1644; assay type: functional
Enterococcus faecium [16] = assay: Antibacterial activity against vancomycin-resistant Enterococcus faecium B42762; assay type: functional
Enterococcus faecium [17] = assay: Antibacterial activity against Enterococcus faecium ATCC 19434; assay type: functional
Enterococcus faecalis [18] = assay: Antibacterial activity against vancomycin-resistant Enterococcus faecalis F118; assay type: functional
Enterococcus faecalis [19] = assay: Antibacterial activity against vancomycin-resistant Enterococcus faecalis 700802; assay type: functional
Enterococcus faecalis [20] = assay: Antibacterial activity against vancomycin-resistant Enterococcus faecalis 51299; assay type: functional
Enterococcus faecalis [21] = assay: Antibacterial activity against vancomycin-resistant Enterococcus faecalis ATCC 51575; assay type: functional
Enterococcus faecalis [22] = assay: Antibacterial activity against Enterococcus faecalis ATCC 29212; assay type: functional
Bacillus licheniformis = assay: Antibacterial activity against Bacillus licheniformis ATCC 14580; assay type: functional
Bacillus anthracis [23] = assay: Antibacterial activity against Bacillus anthracis Sterne; assay type: functional
Bacillus thuringiensis = assay: Antibacterial activity against Bacillus thuringiensis ATCC 10792; assay type: functional
Bacillus subtilis = assay: Antibacterial activity against Bacillus subtilis BD54; assay type: functional
Staphylococcus aureus [24] = assay: Inhibition of Staphylococcus aureus ATCC 25923 single-strand DNA stimulated ATPase activity of replicative DnaB helicase at 50 uM by FRET assay

## Cc1c(CCC(=O)O)c(=O)oc2c(C)c(OCc3ccc4ccc(Cl)cc4n3)ccc12
[1]
  pIC50: 4.30
Replicative DNA helicase
  pIC50: 4.25

## CCc1c(OCc2ccc(-c3ccccc3)cc2)ccc2c(C)c(CCCC(=O)O)c(=O)oc12
[2]
  Selectivity Index: 3.1
HeLa
  CC50: 15.4 µM
[3]
  Selectivity Index: 6.2
Staphylococcus aureus [4]
  MIC: > 100 µM
Staphylococcus aureus [5]
  MIC: > 100 µM
Bacillus anthracis [6]
  MIC: 2.5 µM (≈ 1.14 µg/mL)
[1]
  pIC50: 5.74
Replicative DNA helicase
  pIC50: 5.30

## Cc1c(CCC(=O)O)c(=O)oc2c(C)c(OCc3nccc4ccccc34)ccc12
[1]
  pIC50: < 4.00
Replicative DNA helicase
  pIC50: < 4.00

## Cc1c(CCC(=O)O)c(=O)oc2c(C)c(OCc3ccccc3)ccc12
[1]
  pIC50: 4.22
Replicative DNA helicase
  pIC50: 4.07

## Cc1c(CCC(=O)O)c(=O)oc2c(C)c(OCc3ccncc3)ccc12
[1]
  pIC50: < 4.00
Replicative DNA helicase
  pIC50: < 4.00

## Cc1c(CC(=O)O)c(=O)oc2c(C)c(OCc3ccc(-c4ccccc4)cc3)ccc12
[2]
  Selectivity Index: 14
HeLa
  CC50: 115 µM
[3]
  Selectivity Index: 46
Staphylococcus aureus [4]
  MIC: 12.5 µM
Staphylococcus aureus [5]
  MIC: 8.2 µM (≈ 3.4 µg/mL)
Bacillus anthracis [6]
  MIC: 2.5 µM (≈ 1.04 µg/mL)
[1]
  pIC50: 5.07
Replicative DNA helicase
  pIC50: 5.05

## Cc1c(CCC(=O)NCCN(C)C)c(=O)oc2c(C)c(OCc3ccc(-c4ccccc4)cc3)ccc12
[2]
  Selectivity Index: 0.22
HeLa
  CC50: 1.1 µM
[3]
  Selectivity Index: 0.44
Staphylococcus aureus [5]
  MIC: 5 µM (≈ 2.49 µg/mL)
Bacillus anthracis [6]
  MIC: 2.5 µM (≈ 1.25 µg/mL)
[1]
  pIC50: 5.77
Replicative DNA helicase
  pIC50: 5.74

## Cc1c(CCC(=O)O)c(=O)oc2cc(OCc3nccc4ccccc34)ccc12
[1]
  pIC50: < 4.00
Replicative DNA helicase
  pIC50: < 4.00

## C=CCOc1ccc2c(C)c(CCC(=O)O)c(=O)oc2c1C
[1]
  pIC50: < 4.00
Replicative DNA helicase
  pIC50: < 4.00

## Cc1c(CCC(=O)O)c(=O)oc2cc(OCc3ccc4ccc(Cl)cc4n3)ccc12
[1]
  pIC50: 4.15
Replicative DNA helicase
  pIC50: < 4.00

## Cc1c(CCC(=O)O)c(=O)oc2c(C)c(OCc3ccc(-c4ccc(Cl)cc4)cc3)ccc12
Staphylococcus aureus [7]
  MIC: 2.1 µg/mL (≈ 4.54 µM)
Staphylococcus aureus [8]
  MIC: 1.04 µg/mL (≈ 2.25 µM)
Staphylococcus aureus [9]
  MIC: 0.52 µg/mL (≈ 1.12 µM)
Staphylococcus aureus [10]
  MIC: 0.65 µg/mL (≈ 1.4 µM)
Staphylococcus aureus [11]
  MIC: 0.65 µg/mL (≈ 1.4 µM)
Staphylococcus aureus [12]
  MIC: 0.78 µg/mL (≈ 1.68 µM)
Staphylococcus aureus [13]
  MIC: 1.56 µg/mL (≈ 3.37 µM)
Staphylococcus aureus [14]
  MIC: 0.78 µg/mL (≈ 1.68 µM)
Enterococcus faecium [15]
  MIC: 10.4 µg/mL (≈ 22.5 µM)
Enterococcus faecium [16]
  MIC: 9.4 µg/mL (≈ 20.3 µM)
Enterococcus faecium [17]
  MIC: 12.5 µg/mL (≈ 27 µM)
Enterococcus faecalis [18]
  MIC: 3.6 µg/mL (≈ 7.78 µM)
Enterococcus faecalis [19]
  MIC: 16.7 µg/mL (≈ 36.1 µM)
Enterococcus faecalis [20]
  MIC: 4.2 µg/mL (≈ 9.07 µM)
Enterococcus faecalis [21]
  MIC: 25 µg/mL (≈ 54 µM)
Enterococcus faecalis [22]
  MIC: 6.3 µg/mL (≈ 13.6 µM)
Bacillus licheniformis
  MIC: 0.098 µg/mL (≈ 0.212 µM)
Bacillus anthracis [23]
  MIC: 0.17 µg/mL (≈ 0.367 µM)
Bacillus thuringiensis
  MIC: 0.52 µg/mL (≈ 1.12 µM)
Bacillus subtilis
  MIC: 3.1 µg/mL (≈ 6.7 µM)
Staphylococcus aureus [24]
  inhibition: 8%
HeLa
  CC50: 25 µM
Staphylococcus aureus [5]
  MIC: 1.25 µM (≈ 0.579 µg/mL)
Bacillus anthracis [6]
  MIC: 0.625 µM (≈ 0.289 µg/mL)
[1]
  pIC50: 6.00
Replicative DNA helicase
  pIC50: 5.82

## Cc1c(CCC(=O)O)c(=O)oc2cc(OCc3cccc(-c4ccccc4)c3)ccc12
[2]
  Selectivity Index: 1
HeLa
  CC50: 10.1 µM
[3]
  Selectivity Index: 4
Staphylococcus aureus [5]
  MIC: 10 µM (≈ 4.14 µg/mL)
Bacillus anthracis [6]
  MIC: 2.5 µM (≈ 1.04 µg/mL)
Replicative DNA helicase
  pIC50: 4.82

## Cc1c(CCC(=O)O)c(=O)oc2c(C)c(OCc3ccc(-c4ccc(Cl)c(Cl)c4)cc3)ccc12
[2]
  Selectivity Index: 6.4
HeLa
  CC50: 19.2 µM
[3]
  Selectivity Index: 6.4
Staphylococcus aureus [4]
  MIC: 6.3 µM
Staphylococcus aureus [5]
  MIC: 3 µM (≈ 1.49 µg/mL)
Bacillus anthracis [6]
  MIC: 3 µM (≈ 1.49 µg/mL)
[1]
  pIC50: 5.62
Replicative DNA helicase
  pIC50: 5.52

## CNC(=O)CCc1c(C)c2ccc(OCc3ccc(-c4ccc(Cl)cc4)cc3)c(C)c2oc1=O
[2]
  Selectivity Index: 0.91
HeLa
  CC50: 90.7 µM
[3]
  Selectivity Index: 0.91
Staphylococcus aureus [5]
  MIC: > 100 µM
Bacillus anthracis [6]
  MIC: > 100 µM
[1]
  pIC50: 4.42
Replicative DNA helicase
  pIC50: < 4.00
